Experiments:
[1] = folding enthalpy; higher = less favourable; fluorescence melt of hairpins on a sequencing array, two-state fit; settings: sodium 0.088 M
Method in brief: (§1)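 Folding enthalpy and melting temperature were estimated with bootstrapped two-state fits and combined across four replicates by inverse-variance weighting, with fitted temperatures raised by 9.35 °C to match UV melts. The data were Cy3 fluorescence of library hairpins, with annealed Cy3 and quencher oligos, on a sequenced MiSeq flow cell in 50 mM Na-HEPES pH 8.0, 25 mM NaCl, imaged in 2.5 °C steps up to 60 °C and normalised to pre-quench Cy3 and control constructs.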

[2] = melting temperature; fluorescence melt of hairpins on a sequencing array, two-state fit, raised by 9.35 °C to match UV melts; settings: sodium 0.088 M
Method in brief: as §1

Sequence | folding enthalpy [1] | Tm [2]
GTTAGGGGAAACCCTGAC ((.((((....)))).)) | -28.4 kcal/mol | 45.6 °C
GCCGGCGAAAGCCCCGGC ((((((....)))..))) | -18.3 kcal/mol | 55.2 °C
GCATGAGAAATCATGC ((((((....)))))) | -38.7 kcal/mol | 56.4 °C
GATCAAACGCTTGATC ((((((....)))))) | -29.5 kcal/mol | 41.5 °C
GTGCATGGAAACATGCGC (.(((((....))))).) | -21.5 kcal/mol | 56.9 °C
GAAGATGGAAACATTTTC (((.(((....))).))) | -21.9 kcal/mol | 30.4 °C
GTGCACCCGAAAGGGCAC (((..(((....)))))) | -23.9 kcal/mol | 52.1 °C
GCCTACGAAAGTAACGGC ((((((....)))..))) | -26.5 kcal/mol | 44 °C
GGTGTCGCGAAAGCGACC (((..(((....)))))) | -7.75 kcal/mol | 54 °C
GTGGAACGAAAGTTTCAC (((.(((....))).))) | -42.7 kcal/mol | 53.2 °C
GAGAGGGCGAAAGCCCTC (((..(((....)))))) | -6.41 kcal/mol | 66.5 °C
GCCGCATCGAAAGATGGC (((..(((....)))))) | -11.4 kcal/mol | 46.9 °C
GATCTAGAATAGATC ((((((...)))))) | -37.4 kcal/mol | 49.9 °C
GCTACGGGAAACCGCAAC (.(.(((....))).).) | -9.56 kcal/mol | 24.1 °C
GATCGGGCTCCCGATC ((((((....)))))) | -40.6 kcal/mol | 58.5 °C
GCGACCGAAAGGTCCCGC ((((((....)))..))) | -13.3 kcal/mol | 42.1 °C
GTTTTGCGAAAGCAGAAC (((.(((....))).))) | -29.9 kcal/mol | 51.4 °C
GATATGCGAAAGCAGATC (((.(((....))).))) | -30.3 kcal/mol | 53.3 °C
GGTGAGGGAAACCTCATC (.(((((....))))).) | -25.1 kcal/mol | 48.5 °C
GCTACACGAAAGTGCAGC (((.(((....))).))) | -42.1 kcal/mol | 53.1 °C
GCTCACGGAAACACGAGC ((((..(....)..)))) | -25.8 kcal/mol | 34 °C
GGGACCCGAAAGGGCCC (((.(((....)))))) | -19 kcal/mol | 66 °C
GATCGGGCCCCCGATC ((((((....)))))) | -43.2 kcal/mol | 59.6 °C

Sequence | folding enthalpy [1] | Tm [2]
GCGGAATCCCGC ((((....)))) | -22.1 kcal/mol | 53.9 °C
GTTAACGAAAGTTACAAC ((((((....)))..))) | -12.3 kcal/mol | 25.6 °C
CGCAGGCGGAAACGCGCG (((..(((....)))))) | -23 kcal/mol | 56.2 °C
GATCTATTTTTAGATC ((((((....)))))) | -42.5 kcal/mol | 44.3 °C
GTATGGGGAAACTCATAC (((((.(....).))))) | -34.5 kcal/mol | 40.5 °C
GCAGGCGGAAACGCCCAC (..((((....))))..) | -6.7 kcal/mol | 27.1 °C
GAATAAGGAAACTTATTC (((((((....))))))) | -33.5 kcal/mol | 44.6 °C
GGTGCTGGAAACGGCACC (((((.(....).))))) | -45.8 kcal/mol | 62.9 °C
GGTTCAACGAAAGTTACC (((..(((....)))))) | -14.4 kcal/mol | 27.8 °C
GATCCGAGGGCGGATC ((((((....)))))) | -31.5 kcal/mol | 55.3 °C
GTGGTTCGAAAGAAACAC (((.(((....))).))) | -48.8 kcal/mol | 55.8 °C
GATCCGCCTGCGGATC ((((((....)))))) | -40.3 kcal/mol | 69.2 °C
GCGCAGCGAAAGCTCGC (((.(((....)))))) | -15.8 kcal/mol | 63.3 °C
GAAACGCGAAAGCGGTTC (((.(((....))).))) | -27.2 kcal/mol | 66.3 °C
GATCCCAGGAGGGATC ((((((....)))))) | -32.2 kcal/mol | 59.9 °C
GATCACTTTTGTGATC ((((((....)))))) | -43.1 kcal/mol | 59 °C
GGTTCCGAAAGGACCACC ((((((....)))..))) | -14 kcal/mol | 44.3 °C
GGTCAGCGAAAGCTTACC (((.(((....))).))) | -31.8 kcal/mol | 48.9 °C
CCGTAGAAATACGG (((((....))))) | -17.8 kcal/mol | 47.3 °C
GCTGGTGGAAACATCAGC ((((.((....)).)))) | -39.5 kcal/mol | 53.4 °C
GCCGGCACGAAAGTGGGC (((..(((....)))))) | -19.2 kcal/mol | 51.8 °C
GTCCAGGGAAACTTGGAC (((((.(....).))))) | -22.3 kcal/mol | 48.2 °C
GCCCTTCGAAAGAACGGC (((.(((....))).))) | -29.7 kcal/mol | 42.2 °C
